Screens from PubChem.
INS-1E rescue – protection of INS-1E cells from cytokine death, primary screen, ATP luminescence, single point; INS-1E cytokine-induced death, 48 h; normalised: neutral wells 0, positive control 100; protection from cytokine-induced ATP loss, % at 10 µM; 0.1% of 20,000 active;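 active = mean replicate protection from cytokine-induced ATP loss at least 50% and at least 75% of replicates each reaching 50%; inconclusive = meets only one of the two criteria, mean or replicate share; inactive = fails both the mean and replicate share criteria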
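Material: INS-1E rat cells; Quantity: 8000 cells/well; Buffer or medium: phenol-red-free RPMI with 5% fetal bovine serum; Probe or stimulus: cytokine cocktail of IFN-γ, TNF-α and IL-1β; Compound dosing: single test concentration per compound, delivered by pin transfer; Incubation: 48 h co-treatment, 10 min post-lysis read; Signal: CellTiter-Glo luminescence.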
T cruzi intra – inhibitors of intracellular Trypanosoma cruzi, primary screen, cell-based, plate reader, single point, set 2 | intracellular Trypanosoma cruzi in host cells | activity score (inhibition), % at 5.01 µM | 4.9% of 22,000 active | AID 651903, 2012; in the data active = activity score above about 55%; inconclusive = no clear call, values can overlap the other calls;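 also: parasites and compound incubated about four days before reading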
YB-1 expr inh – inhibitors of YB-1 gene expression, primary screen, cell-based, fluorescence; U2OS, qRT-PCR YB-1 vs CDIP delta delta Cp, 16 h; active compounds read high; zero = DMSO, each unit about twofold; AID 434959, 2010; delta delta Cp (YB-1 minus CDIP) (no concentration beside the values); 0.37% of 30,000 active;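 active = delta delta Cp rounded down to an integer at or above 3, about 3 SD of DMSO wells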;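 also: higher means less YB-1 transcript or more CDIP transcript relative to DMSO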
Numbers stand for hits; n = inactive; u = inconclusive; x = no result shown. Many of the other results were omitted from the sample, so hits are more common in it than they were.

SMILES	INS-1E rescue	T cruzi intra	YB-1 expr inh
C[C@H](CO)N1C[C@H](C)[C@H](CN(C)Cc2ccc(C(F)(F)F)cc2)Oc2ccc(NC(=O)Cc3ccccc3)cc2CC1=O	n	u	n
C[C@@H]1CN([C@H](C)CO)C(=O)c2cccc(NC(=O)Nc3ccc4c(c3)OCO4)c2O[C@H]1CN(C)Cc1ccc(C(=O)Nc2ccccc2N)cc1	n	77.0	n
COc1c(O)cc([C@@H]2Oc3cc(O)cc(O)c3C[C@@H]2O)cc1O	x	x	n
COc1ccc(NC(=O)Nc2cccc3c2O[C@@H](CN(C)Cc2ccc(Cl)c(Cl)c2)[C@@H](C)CN([C@H](C)CO)C3=O)cc1	n	59	n
CNC[C@H]1Oc2c(NC(=O)Nc3ccc4c(c3)OCO4)cccc2C(=O)N([C@@H](C)CO)C[C@@H]1C	n	n	n
COc1ccc(CN(C)C[C@@H]2Oc3ccc(NC(=O)NC4CCCCC4)cc3CC(=O)N([C@@H](C)CO)C[C@@H]2C)cc1	n	n	n
CNC[C@@H]1Oc2ccc(NC(=O)Nc3ccccc3)cc2CC(=O)N([C@H](C)CO)C[C@@H]1C	n	n	n
C[C@@H]1CCCCO[C@@H](CN(C)Cc2ccc(C(F)(F)F)cc2)[C@@H](C)CN([C@H](C)CO)C(=O)c2cc(NC(=O)NC3CCCCC3)ccc2O1	n	65	n
COc1ccc(NC(=O)Nc2ccc3c(c2)C(=O)N([C@H](C)CO)C[C@H](C)[C@@H](CN(C)CC2CCCCC2)OCCCC[C@@H](C)O3)cc1	n	76	n
C[C@@H]1CN([C@H](C)CO)C(=O)c2cc(NC(=O)C3CC3)ccc2O[C@@H]1CN(C)C(=O)Nc1ccc(C(F)(F)F)cc1	n	n	n
C[C@@H]1CN([C@H](C)CO)C(=O)c2cccc(NC(=O)C3CC3)c2O[C@H]1CN(C)Cc1ccc(Oc2ccccc2)cc1	n	63.3	n
C[C@H](CO)N1C[C@H](C)[C@@H](CN(C)CC2CCCCC2)Oc2ccc(NC(=O)Nc3ccc(C(F)(F)F)cc3)cc2C1=O	n	n	n
COc1ccc(CN(C)C[C@@H]2Oc3c(NC(=O)Nc4ccc(C(F)(F)F)cc4)cccc3C(=O)N([C@@H](C)CO)C[C@H]2C)cc1	n	67.5	n
CNC[C@H]1Oc2ccc(NS(=O)(=O)c3c(C)noc3C)cc2C(=O)N([C@@H](C)CO)C[C@H]1C	n	n	n
CC(C)NC(=O)N(C)C[C@@H]1Oc2c(NC(=O)CCCCCC(=O)Nc3ccccc3N)cccc2C(=O)N([C@H](C)CO)C[C@@H]1C	n	n	n
Cn1ccnc1SCCS(=O)(=O)c1ccccc1	x	x	n
C[C@@H]1CN([C@H](C)CO)C(=O)c2cc(NC(=O)Nc3ccc4c(c3)OCO4)ccc2O[C@H]1CN(C)C(=O)Nc1ccc2c(c1)OCO2	n	n	n
C[C@@H]1CN([C@H](C)CO)C(=O)Cc2cc(NC(=O)Cc3ccccc3)ccc2O[C@@H]1CN(C)Cc1ccc(Cl)c(Cl)c1	n	76	n
Cc1noc(C)c1NC(=O)N(C)C[C@H]1Oc2c(NC(=O)NC(C)C)cccc2C(=O)N([C@@H](C)CO)C[C@H]1C	n	n	n
C[C@H](CO)N1C[C@H](C)[C@H](CN(C)Cc2ccc(C(=O)Nc3ccccc3N)cc2)Oc2c(cccc2N(C)C)C1=O	n	56.4	n
C[C@H](CO)N1C[C@H](C)[C@H](CN(C)Cc2ccc(C(=O)Nc3ccccc3N)cc2)Oc2c(NC(=O)Nc3ccc4c(c3)OCO4)cccc2C1=O	n	n	n
COc1ccc(CN(C)C[C@@H]2Oc3ccc(NS(=O)(=O)c4ccc(OC)cc4)cc3CC(=O)N([C@H](C)CO)C[C@H]2C)cc1	n	70	n
C[C@@H]1CN([C@@H](C)CO)C(=O)c2cccc(NC(=O)c3nc4ccccc4s3)c2O[C@@H]1CN(C)C(=O)Nc1ccccc1	n	n	n
C[C@@H]1CCCCO[C@H](CN(C)Cc2ccc(C(F)(F)F)cc2)[C@@H](C)CN([C@H](C)CO)C(=O)c2cc(NC(=O)c3ccncc3)ccc2O1	n	n	n
CC1=CCC[C@@H]2[C@@](C)(CCc3ccoc3)[C@H](C(=O)O)CC[C@@]12C	x	x	n
SMILES	INS-1E rescue	T cruzi intra	YB-1 expr inh
COc1ccc(CN(C)C[C@H]2Oc3ccc(NC(=O)C4CCCCC4)cc3CC(=O)N([C@H](C)CO)C[C@H]2C)cc1	n	n	n
O=C(CCCCC(=O)N/N=C/c1cccc(O)c1)NO	n	n	n
C[C@@H]1CN([C@H](C)CO)C(=O)c2cccc(NC(=O)c3cnccn3)c2O[C@@H]1CN(C)S(=O)(=O)c1cccs1	n	n	n
C[C@@H]1CN([C@H](C)CO)C(=O)Cc2cc(NC(=O)NC3CCCCC3)ccc2O[C@H]1CN(C)Cc1ccc(Oc2ccccc2)cc1	n	64	n
COC(=O)CCCCCCC(=O)N/N=C/c1ccc(-c2ccccc2)c(F)c1	n	n	n
C[C@@H]1CN([C@@H](C)CO)C(=O)c2cccc(NC(=O)c3cnccn3)c2O[C@@H]1CN(C)Cc1ccc(C(=O)Nc2ccccc2N)cc1	n	71.9	n
O=C(CCCCC(=O)N/N=C/c1ccc(-c2ccccc2)c(F)c1)NO	60.3	n	n
C[C@H]1CN([C@@H](C)CO)C(=O)Cc2cc(NC(=O)C3CCCCC3)ccc2O[C@H]1CN(C)Cc1ccc(C(=O)O)cc1	n	n	n
COc1ccc(NC(=O)N(C)C[C@@H]2Oc3c(NC(=O)C4CC4)cccc3C(=O)N([C@H](C)CO)C[C@H]2C)cc1	n	n	n
C[C@H]1CN([C@@H](C)CO)C(=O)Cc2cc(NC(=O)NC3CCCCC3)ccc2O[C@H]1CN(C)Cc1ccccc1	n	n	n
C[C@@H]1CN([C@@H](C)CO)C(=O)c2cccc(NC(=O)Nc3ccc(F)cc3)c2O[C@@H]1CN(C)Cc1ccc(C(=O)Nc2ccccc2N)cc1	n	69.8	n
O=C(N/N=C/c1cccnc1Cl)c1ccccn1	n	n	n
C[C@@H]1CCCCO[C@H](CN(C)Cc2ccncc2)[C@@H](C)CN([C@H](C)CO)C(=O)c2cc(NC(=O)Nc3ccc(F)cc3)ccc2O1	n	n	n
Cc1cc(C(=O)Nc2cccc3c2O[C@H](CN(C)Cc2ccc(C(=O)Nc4ccccc4N)cc2)[C@@H](C)CN([C@@H](C)CO)C3=O)n(C)n1	n	n	n
C[C@@H]1CN([C@H](C)CO)C(=O)Cc2cc(NC(=O)CCCCCC(=O)Nc3ccccc3N)ccc2O[C@@H]1CN(C)C(=O)Nc1ccccc1	n	n	n
